Data on 19 compounds can be found in ChEMBL document CHEMBL1155138, “Identification and characterization of a new metallo-beta-lactamase, IND-5, from a clinical isolate of Chryseobacterium indologenes” (Antimicrob Agents Chemother, 2007).

Assay [1] has as its system Chryseobacterium indologenes. The assay can be described thus: Activity of Chryseobacterium indologenes metallo-beta-lactamase IND-5 expressed in Escherichia coli BL21(DE3) assessed as substrate hydrolysis. Put shortly: (§1)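 Purified IND-5 came from E. coli BL21(DE3)/pET-IND-5, induced with 1 mM IPTG for 2 h at 20°C. It was purified by Mono Q then Mono P chromatography in buffers with 50 μM ZnSO4. Substrate hydrolysis was measured under initial-rate conditions in 30 mM sodium cacodylate pH 6.5 plus 50 μM ZnSO4. Km and kcat came from Hanes linearization and are means of three measurements.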

Assay [2] deals with Escherichia coli. The assay can be described thus: Antimicrobial activity against Escherichia coli HB101 harboring pBC-IND-5 plasmid containing metallo-beta-lactamase IND5 assessed as drug level at which microbial resistance was observed by agar dilution method. The class given is functional.
Assay [3] deals with Escherichia coli. The assay can be described thus: Antimicrobial activity against Escherichia coli HB101 harboring pBC-SK plasmid assessed as drug level at which microbial resistance was observed by agar dilution method. It is filed as functional. (In agar dilution, organisms are placed on agar that contains the substance at set levels.)
In assay [4] the test system is Chryseobacterium indologenes. The experiment in a line: Antimicrobial activity against Chryseobacterium indologenes NF16 isolate assessed as drug level at which microbial resistance was observed by agar dilution method. The class given is functional. A digest of the protocol:
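Agar dilution per CLSI guidelines, inoculum 5 × 10^5 CFU per spot; E. coli ATCC 25922 run as quality-control strain.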

Assay [5] concerns Chryseobacterium indologenes. The experiment in a line: Ratio of Kcat to Km of Chryseobacterium indologenes metallo-beta-lactamase IND-5 expressed in Escherichia coli BL21(DE3) assessed as substrate hydrolysis. Put shortly:
as §1

For assay [6], the system named is Chryseobacterium indologenes. The experiment in a line: Ratio of Kcat to Km of Chryseobacterium indologenes metallo-beta-lactamase IND-5 expressed in Escherichia coli BL21(DE3) assessed as substrate hydrolysis relative to control. More on the design: scale not given: the % may be the effect or the level left.
The nature of assay [7]: Inhibition of Chryseobacterium indologenes metallo-beta-lactamase IND-5 expressed in Escherichia coli BL21(DE3) using nitrocefin reporter substrate. A digest of the protocol: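 Purified IND-5 at 0.1 μM was incubated for 15 min at 30°C with increasing concentrations of zinc chelator.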

Calls of active or inactive are those of the source. No cut-off for these calls is given here.

`CO/N=C(\C(=O)N[C@@H]1C(=O)N2C(C(=O)[O-])=C(C[N+]3(C)CCCC3)CS[C@H]12)c1csc(N)n1`: the outcome in assay [1] was inactive. Besides, the Activity in assay [2] was 0.5 µg/mL; in assay [3], less than 0.125 µg/mL; in assay [4], 0.5 µg/mL.
As for `CC1(C)S[C@@H]2[C@H](NC(=O)C(C(=O)O)c3ccccc3)C(=O)N2[C@H]1C(=O)O` (stereo partly specified), in assay [1], the Km was 320 µM and the kcat is 17 s⁻¹. Further, the kcat/Km in assay [5] stood at 53000 M⁻¹ s⁻¹. Further, the Activity in assay [6] amounted to 6.3%.
The like results for `CC1(C)S[C@@H]2[C@H](NC(=O)Cc3ccccc3)C(=O)N2[C@H]1C(=O)O` were, in that order, 13 µM, 10.9 s⁻¹, 840000 M⁻¹ s⁻¹ and 100%.
For `CC1(C)S[C@@H]2[C@H](NC(=O)[C@H](N)c3ccccc3)C(=O)N2[C@H]1C(=O)O`, in assay [1], the Km is 150 µM and the kcat was 10.3 s⁻¹. In assay [5], the kcat/Km is 69000 M⁻¹ s⁻¹. Further, in assay [6], the Activity came out at 8.2%.
On to `CC1(C)[C@H](C(=O)O)N2C(=O)C[C@H]2S1(=O)=O`, for which, in assay [1], the Km stood at 1300 µM and the kcat came to 3.3 s⁻¹. In assay [5], the kcat/Km turned out to be 2500 M⁻¹ s⁻¹. For the same compound, in assay [6], the Activity is 0.3%.
Regarding `CO[C@@]1(NC(=O)C(C(=O)O)c2ccc(O)cc2)C(=O)N2C(C(=O)O)=C(CSc3nnnn3C)CO[C@@H]21` (stereo partly specified), the outcome in assay [1] was inactive.
Regarding `C[C@]1(Cn2ccnn2)[C@H](C(=O)O)N2C(=O)C[C@H]2S1(=O)=O`, the outcome in assay [1] was inactive.
With `O=C(Cc1cccs1)N[C@@H]1C(=O)N2C(C(=O)O)=C(/C=C/c3ccc([N+](=O)[O-])cc3[N+](=O)[O-])CS[C@H]12`, in assay [1], the Michaelis-Menten constant (Km) came out at 8 µM and the kcat was found to be 4.4 s⁻¹. Further, the kcat/Km in assay [5] amounted to 550000 M⁻¹ s⁻¹. In addition, the Activity in assay [6] was 65%.
As for `CC1(C)S[C@@H]2[C@H](NC(=O)[C@H](N)c3ccc(O)cc3)C(=O)N2[C@H]1C(=O)O` [AMOXICILLIN], the Activity is greater than 64 µg/mL in assay [2], 2 µg/mL in assay [3] and greater than 64 µg/mL in assay [4].
As to `C[C@H]1[C@H](NC(=O)/C(=N\OC(C)(C)C(=O)O)c2csc(N)n2)C(=O)N1S(=O)(=O)O` [AZTREONAM], in assay [1], the result was inactive. For the same compound, the Activity in assay [4] turned out to be 32 µg/mL.
In the case of `Cc1nnc(SCC2=C(C(=O)O)N3C(=O)[C@@H](NC(=O)Cn4cnnn4)[C@H]3SC2)s1` [CEFAZOLIN], the Km in assay [1] was 25 µM. Further, the kcat in assay [1] was 0.46 s⁻¹. The Activity in assay [2] is 64 µg/mL; in assay [3] it was 1 µg/mL; in assay [4], 64 µg/mL; in assay [6], 2.1%. In addition, in assay [5], the kcat/Km was 18000 M⁻¹ s⁻¹.
As for `CO/N=C(\C(=O)N[C@@H]1C(=O)N2C(C(=O)O)=C(COC(C)=O)CS[C@H]12)c1csc(N)n1` [CEFOTAXIME], the Km in assay [1] came out at 49 µM. Also, the kcat in assay [1] was found to be 1.53 s⁻¹. Besides, the Activity amounted to 16 µg/mL in assay [2], 32 µg/mL in assay [4] and 3.7% in assay [6]. Besides, the kcat/Km in assay [5] was determined as 31000 M⁻¹ s⁻¹.
As for `CC(C)(O/N=C(\C(=O)N[C@@H]1C(=O)N2C(C(=O)[O-])=C(C[n+]3ccccc3)CS[C@H]12)c1csc(N)n1)C(=O)O` [CEFTAZIDIME], the Activity in assay [2] was 0.5 µg/mL; in assay [3], less than 0.5 µg/mL; in assay [4], 1 µg/mL.
`O=C(O)c1cccc(C(=O)O)n1` [DIPICOLINIC ACID] yielded a Ki in assay [7] of 3 µM.
`O=C(O)CN(CCN(CC(=O)O)CC(=O)O)CC(=O)O` [EDETIC ACID] had a Ki in assay [7] of 815 µM.
As for `C[C@@H](O)[C@H]1C(=O)N2C(C(=O)O)=C(SCCNC=N)C[C@H]12` [IMIPENEM ANHYDROUS], the Km in assay [1] was 300 µM. Moreover, the kcat in assay [1] turned out to be 7.28 s⁻¹. Further, the Activity in assay [2] worked out at 1 µg/mL; in assay [3], 0.5 µg/mL; in assay [4], 32 µg/mL; in assay [6] it was 2.8%. For the same compound, the kcat/Km in assay [5] turned out to be 24000 M⁻¹ s⁻¹.
As for `C[C@@H](O)[C@H]1C(=O)N2C(C(=O)O)=C(S[C@@H]3CN[C@H](C(=O)N(C)C)C3)[C@H](C)[C@H]12` [MEROPENEM], the Km in assay [1] came to 280 µM. The turnover number (kcat) in assay [1] amounted to 4.13 s⁻¹. In addition, the Activity in assay [2] is 1 µg/mL; in assay [3] it was less than 0.125 µg/mL; in assay [4], 16 µg/mL; in assay [6], 1.8%. Further, the kcat/Km in assay [5] is 15000 M⁻¹ s⁻¹.
On to `c1cnc2c(c1)ccc1cccnc12` [PHENANTHROLINE], for which, in assay [7], the Ki turned out to be 7.3 µM.
Turning to `CCN1CCN(C(=O)N[C@@H](C(=O)N[C@@H]2C(=O)N3[C@@H]2SC(C)(C)[C@@H]3C(=O)O)c2ccccc2)C(=O)C1=O` [PIPERACILLIN], the Km in assay [1] is 375 µM. In addition, the kcat in assay [1] came to 14.6 s⁻¹. Moreover, the Activity in assay [2] was 32 µg/mL; in assay [3] it was 1 µg/mL; in assay [4] it was 16 µg/mL; in assay [6] it was 4.6%. In assay [5], the kcat/Km turned out to be 39000 M⁻¹ s⁻¹.

For orientation: Km means the concentration of substrate that gives half-maximal velocity. The kcat is the maximal rate divided by the concentration of active sites. Usually kcat/Km stands for the second-order rate constant that governs catalysis at low substrate concentration. One may read the Ki as a dissociation constant, usually derived from enzyme kinetics or from competition with a known ligand.
